Measurements taken from ChEMBL document CHEMBL1125040, “Reversible inhibitors of the gastric (H+/K+)-ATPase. 1. 1-Aryl-4-methylpyrrolo[3,2-c]quinolines as conformationally restrained analogues of 4-(arylamino)quinolines” (J Med Chem, 1990).

Columns and labels:
Rattus norvegicus [1] = assay: In vivo inhibition of rat gastric secretion was determined at a dose of 10 uM/kg; assay type: functional, Stomach
Summary of the method: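 Pentagastrin-stimulated lumen-perfused rats given a single iv bolus of 10 μmol/kg. Acid output measured in the gastric perfusate. Percent inhibition taken at peak inhibition relative to the secretory plateau immediately before dosing; mean of four rats ± SEM.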

Sus scrofa = organism: Sus scrofa; assay: In vitro inhibition of [14C]-aminopyrine accumulation was determined in gastric vesicles of pig with outside vesicle pH 7; details: Stomach
Rattus norvegicus [2] = assay: In vivo antisecretory activity was determined for inhibition of gastric secretion in rat; assay type: functional; details: Stomach
Summary of the method: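 Lumen-perfused rat stimulated with pentagastrin; compound given as iv bolus; acid output measured in gastric perfusate. Percent inhibition taken at peak inhibition versus secretory plateau just before dosing.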

[3] = pKa value was determined; assay type: physicochemical
Rattus norvegicus [4] = assay: In vivo antisecretory activity was determined for inhibition of gastric secretion in rat; rats died at doses giving less than 50% inhibition; assay type: organism-based, Stomach

Row | SMILES | Inhibition (Rattus norvegicus [1]) [%] | IC50 (Sus scrofa) [nM] | ED50 (Rattus norvegicus [2]) [µmol/kg] | pKa [3] | ED50 (Rattus norvegicus [4])
1 | Cc1cccc(C)c1N1CCc2c(C)nc3ccccc3c21 | 18 | – | – | – | –
2 | Cc1nc2c(OCc3ccccc3)cccn2c1CC#N | – | 13 | 0.31 | – | –
3 | COc1cccc2c1nc(C)c1ccn(-c3ccccc3C)c12 | 48 | 34 | 7.1 | 7.4 | –
4 | COc1ccc(N2CCc3c(C)nc4ccccc4c32)c(C)c1 | 51 | 26 | – | – | –
5 | COc1ccc(N2CCc3c(C)nc4c(OC)cccc4c32)c(C)c1 | 45 | – | – | – | –
6 | COc1ccccc1N1CCc2c(C)nc3c(OC)cccc3c21 | – | 230 | – | – | Toxic
7 | Cc1ccccc1N1CCc2c1c1ccccc1[n+]([O-])c2C | 40 | – | – | – | –
8 | Cc1ccccc1N1CCc2c(C)nc3c(C)cccc3c21 | 43 | 28 | – | – | –
9 | COc1cccc2c3c(c(C)nc12)CCN3c1ccccc1C | – | 36 | 19.8 | 9.5 | –
10 | Cc1ccccc1-n1nnc2cnc3ccccc3c21 | – | > 30000 | – | – | –
11 | Cc1cc(O)ccc1N1CCc2c(C)nc3ccccc3c21 | 41 | – | – | – | –
12 | COc1cccc2c3c(cnc12)CCCN3c1ccccc1C | 21 | 110 | – | – | –
13 | COc1cccc2c3c(c(C)[n+](C)c12)CCN3c1ccccc1C | – | 2400 | – | – | –
14 | COc1cccc2c3c(c(C)nc12)CCN3Cc1ccccc1 | 0 | 1600 | – | – | Toxic
15 | Cc1ccccc1N1CCc2c(C)nc3c(O)cccc3c21 | 23 | 61 | – | – | –
16 | COc1cccc2c3c(c(C)nc12)CCN3c1ccccc1 | 17 | 84 | – | – | Toxic
17 | Cc1ccccc1-n1cnc2cnc3ccccc3c21 | – | 2230 | – | – | –
18 | COc1ccc2[nH]c([S+]([O-])Cc3ncc(C)c(OC)c3C)nc2c1 (centres undefined) [OMEPRAZOLE] | – | – | 0.45 | – | –
19 | Cc1ccccc1N1CCc2c(C)nc3c(F)cccc3c21 | 26 | – | – | – | –
20 | Cc1ccccc1-n1c(S)nc2cnc3ccccc3c21 | – | > 30000 | – | – | –
21 | Cc1ccccc1N1CCc2c(C)nc3ccccc3c21 | 42 | 28 | – | – | –
22 | CCOC(=O)c1cnc2c(OC)cccc2c1Nc1ccccc1C | – | 37 | 8.2 | – | –
